Measured values collected from several papers.
Compare with care: the assays were run in different laboratories.
FABP4: Fatty acid-binding protein, adipocyte (FABP4, Homo sapiens, UniProt P15090)
CDK9 with cyclin T1: Cyclin-dependent kinase 9, with cyclin T1 (CDK9, Homo sapiens, UniProt P50750)
TNKS: Poly [ADP-ribose] polymerase tankyrase-1 (TNKS, Homo sapiens, UniProt O95271)
DPP4: Dipeptidyl peptidase 4 (DPP4, Homo sapiens, UniProt P27487)
SLC22A13: SLC22A13 (Homo sapiens, UniProt Q9Y226)
CYP2C9: Cytochrome P450 2C9 (CYP2C9, Homo sapiens, UniProt P11712)
AKT1: RAC-alpha serine/threonine-protein kinase (AKT1, Homo sapiens, UniProt P31749)

Structure (SMILES) | target | assay | system | setting | IC50 [µM]
CCCCCCCC(=O)O | FABP4 | ligand displacement, fluorescence |  | pH 7.5 | 32.7
CN(C)C(=O)c1cc2cnc(Nc3ccc(-c4ccc5c(=O)cc(N6CCOCC6)oc5c4)cc3)nc2n1C1CCCC1 | CDK9 with cyclin T1 | enzyme activity, inhibitor, radiometric |  |  | 0.0044
CC(C)(O)c1ccc(-c2nc3cc(NC(=O)c4cnc(OCc5ccccc5)nc4)ccc3c(=O)[nH]2)cc1 | TNKS | enzyme activity, inhibitor |  |  | 6.36
CN(C)C(=O)c1cc2cnc(Nc3cc(C(F)(F)F)c(-c4cccc5c(=O)cc(N6CCOCC6)oc45)cn3)nc2n1C1CCCC1 | CDK9 with cyclin T1 | enzyme activity, inhibitor, radiometric |  |  | > 10
Cc1nc2n(c(=O)c1CCN1CCC(c3noc4cc(F)ccc34)CC1)CCCC2O (stereo not shown) | DPP4 | enzyme activity, inhibitor, absorbance |  |  | 48.9
COc1ccc(-c2cc(=O)c3cccc(Nc4ncc5cc(C(=O)N(C)C)n(C6CCCC6)c5n4)c3o2)cc1 | CDK9 with cyclin T1 | enzyme activity, inhibitor, radiometric |  |  | > 10
CNS(=O)(=O)c1ccc(Nc2ncc(C(F)(F)F)c(N3CCC(C)(O)CC3)n2)c(C)c1 | CDK9 with cyclin T1 | enzyme activity, inhibitor, radiometric |  |  | > 10
CN(C)C(=O)c1cc2cnc(Nc3ccc(-c4ccc5c(=O)cc(N6CCNCC6)oc5c4)cc3)nc2n1C1CCCC1 | CDK9 with cyclin T1 | enzyme activity, inhibitor, radiometric |  |  | 0.0062
c1ccc(-c2ccc3c(c2)NC(C2Nc4cc(-c5ccccc5)ccc4O2)O3)cc1 (stereo not shown) | Mitogen-activated protein kinase 3 (MAPK3, Homo sapiens, UniProt P27361) | enzyme activity, inhibitor, ADP detection |  |  | 10.6
NC/C(=C\F)COc1cccc(Cn2c(=S)[nH]c(=O)c3[nH]cnc32)c1 | Myeloperoxidase (Mus musculus, UniProt P11247) | enzyme activity, inhibitor |  |  | 0.1
CCc1oc2cc(F)c(F)cc2c1C(=O)c1cc(Br)c(O)c(Br)c1 | SLC22A13 | transporter uptake, inhibitor, radiometric |  | oocytes | 9.7
CCCCCCCCC(=O)O | FABP4 | ligand displacement, fluorescence |  | pH 7.5 | 30
Cc1cc(S(=O)(=O)NCCO[C@H]2CC[C@H](CN3CCC(c4ccn5c(N6CCC(=O)NC6=O)cnc5c4)CC3)CC2)ccc1Nc1ncc2cc(Cl)c(=O)n(C3CCCC3)c2n1 | CDK9 with cyclin T1 | enzyme activity, inhibitor, radiometric |  |  | > 10
CN(C)C(=O)c1cc2cnc(Nc3cncc(-c4ccc5c(=O)cc(N6CCOCC6)oc5c4)c3)nc2n1C1CCCC1 | CDK9 with cyclin T1 | enzyme activity, inhibitor, radiometric |  |  | 0.00057
Cc1ccc(OCC(=O)N[C@@H](Cc2c[nH]c3ccccc23)C(=O)OC(C)C)cc1 | CYP2C9 | enzyme activity, inhibitor | human, liver microsomes | 30 min | > 50
CNCC(=O)OCc1cccnc1N(C)C(=O)OC(C)[n+]1cnn(C[C@](O)(c2cc(F)ccc2F)[C@@H](C)c2nc(-c3ccc(C#N)cc3)cs2)c1 (stereo partly shown) | DPP4 | enzyme activity, inhibitor, absorbance |  |  | 6.6
COc1ccc2c(=O)[nH]c3c(nnn3Cc3ccc(C)cc3)c2c1 | TNKS | enzyme activity, inhibitor, fluorescence |  |  | 0.112
OC1(c2ccc(-c3ccnc4[nH]cc(F)c34)cc2)CCCNCC1 (stereo not shown) | AKT1 | enzyme activity, inhibitor, radiometric |  |  | 0.4
Cc1cc2c(C(N)=O)c(N)n(-c3c(C)ccc(O)c3C)c2nc1C | Proto-oncogene tyrosine-protein kinase Src (SRC, Homo sapiens, UniProt P12931) | enzyme activity, inhibitor, TR-FRET |  |  | 0.0064
CC(C)(O)c1ccc(-c2nc3cc(NC(=O)c4ccc(-c5ccccc5)nc4)ccc3c(=O)[nH]2)cc1 | TNKS | enzyme activity, inhibitor |  |  | 0.528
COc1ccc(-c2coc3cc(O)ccc3c2=O)cc1 | CYP2C9 | enzyme activity, inhibitor | human, liver microsomes | 15 min | 5.63
Cc1c(N2CCOCC2)oc2c(-c3ccc(Nc4ncc5cc(C(=O)N(C)C)n(C6CCCC6)c5n4)cc3F)cccc2c1=O | CDK9 with cyclin T1 | enzyme activity, inhibitor, radiometric |  |  | 0.338

Structure (SMILES) | target | assay | system | setting | IC50 [µM]
COc1cc(C(=O)NS(=O)(=O)c2ccccc2C)ccc1Cc1cn(C)c2ccc(NC(=O)OC3CCCC3)cc12 | Protein disulfide-isomerase A3 (PDIA3, Homo sapiens, UniProt P30101) | enzyme activity, inhibitor |  |  | 25
O=c1c(-c2ccc(O)cc2)coc2cc(O)ccc12 | CYP2C9 | enzyme activity, inhibitor | human, liver microsomes | 15 min | 6.6
CN(C)C(=O)c1cc2cnc(Nc3ccc(-c4cccc5c(=O)cc(N6CCOCC6)oc45)cn3)nc2n1C1CCCC1 | CDK9 with cyclin T1 | enzyme activity, inhibitor, radiometric |  |  | 4.15
CCCCCCCCCCCC(=O)O | FABP4 | ligand displacement, fluorescence |  | pH 7.5 | 2.28
C[C@@H]1CNC[C@H](C)[C@@]1(O)c1ccc(-c2ccnc3[nH]cc(F)c23)cc1 | AKT1 | target engagement in cells, BRET |  |  | 38.9
O=C(O)C(F)(F)C(F)(F)C(F)(F)C(F)(F)C(F)(F)C(F)(F)C(F)(F)C(F)(F)C(F)(F)C(F)(F)C(F)(F)C(F)(F)F | FABP4 | ligand displacement, fluorescence |  | pH 7.5 | 2.12
CNS(=O)(=O)c1ccc(Nc2ncc(C(F)(F)F)c(N3CCCC(C)(O)C3)n2)c(C)c1 (stereo not shown) | CDK9 with cyclin T1 | enzyme activity, inhibitor, radiometric |  |  | > 10
Cc1cc(-c2ccnc3[nH]cc(F)c23)cc(F)c1[C@@]1(O)[C@H](C)CN(C2CCS(=O)(=O)CC2)C[C@@H]1C | AKT1 | enzyme activity, inhibitor, radiometric |  |  | 0.346
CCc1oc2ccccc2c1C(=O)c1cc(Br)c(O)c(Br)c1 | SLC22A13 | transporter uptake, inhibitor, radiometric |  | oocytes | 12.5
CNC(=O)c1ccc(C(=O)Nc2ccc3c(=O)[nH]c(-c4ccc(C(C)(C)O)cc4)nc3c2)cc1 | TNKS | enzyme activity, inhibitor |  |  | 0.819
CCCCCCCCCCCCCC(=O)O | FABP4 | ligand displacement, fluorescence |  | pH 7.5 | 1.34
OC1(c2ccc(-c3ccnc4[nH]cc(F)c34)cc2)CCNC1 (stereo not shown) | AKT1 | target engagement in cells, BRET |  |  | 18.1
CCCCCCCCCCC(=O)O | FABP4 | ligand displacement, fluorescence |  | pH 7.5 | 2.25
Fc1c[nH]c2nccc(-c3ccc(C4CCNCC4)cc3)c12 | AKT1 | enzyme activity, inhibitor, radiometric |  |  | 0.895
O=C(NO)c1ccc(Cn2cnc3c(Nc4ccc(Cl)cc4)ncnc32)cc1 | AKT1 | enzyme activity, inhibitor, radiometric |  |  | > 20
Cc1cc(-c2ccnc3[nH]cc(F)c23)cc(F)c1[C@@]1(O)[C@H](C)CN(C(=O)CN)C[C@@H]1C | AKT1 | enzyme activity, inhibitor, radiometric |  |  | 0.165
Cc1nc2c(F)cc(-c3ccnc(Nc4ccc5c(=O)cc(N6CCOCC6)oc5c4)n3)cc2n1C(C)C | CDK9 with cyclin T1 | enzyme activity, inhibitor, radiometric |  |  | 0.024
CC1CNCCC1(O)c1ccc(-c2ccnc3[nH]cc(F)c23)cc1 (stereo not shown) | AKT1 | target engagement in cells, BRET |  |  | 30.9
CC(=O)N1C(=O)NC(C)=C(C(=O)OCc2ccccc2)C1c1cccc([N+](=O)[O-])c1 (racemic) | Voltage-dependent T-type calcium channel subunit alpha-1H (CACNA1H, Homo sapiens, UniProt O95180) | ion current, inhibitor, patch clamp |  |  | 3.6
CNS(=O)(=O)c1ccc(Nc2ncc(C(F)(F)F)c([C@H]3CC[C@@](C)(O)CC3)n2)c(C)c1 | CDK9 with cyclin T1 | enzyme activity, inhibitor, radiometric |  |  | > 10
OC1(c2ccc(-c3ccnc4[nH]cc(F)c34)cc2)CCCNC1 (stereo not shown) | AKT1 | enzyme activity, inhibitor, radiometric |  |  | 0.383
